Shown is part of a subset that was picked to be rich in hits.
Calb biofilm kill: mixture kills Candida albicans biofilm cells; C. albicans biofilm persisters + clotrimazole, fluorescence viability; primary screen in compound mixtures of four per well; inhibition, % at 7.6 µM; 120,000 compounds, 0.02% hits; AID 1242;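 active means inhibition above 30.3% in the primary screen of four-compound pools, then above 30% when the compound was retested; inconclusive means passed the primary limit but could not be retested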;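 further: compounds exposed to preformed 24 h biofilms for 48 h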
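Assay system: C. albicans biofilms / Medium: RPMI/MOPS medium, pH 7.0 / Schedule: biofilm formation 24 h, compound exposure 48 h, 37 °C / Measured by: Alamar Blue fluorescence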
ROMK primary: modulators of human ROMK potassium channel | B-score at 10 µM | Tet-inducible ROMK, thallium flux fluorescence; actives lie on both sides | 130,000 compounds, 2% hits | P48048;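 active means signal ratio slope over the read window, or its plate-corrected B-score, at least 3 SD from the plate mean, either direction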;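 further: B-score of the F/F0 ratio slope over 7 to 12 s after thallium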
Target sequence (P48048 whole entry, looked up): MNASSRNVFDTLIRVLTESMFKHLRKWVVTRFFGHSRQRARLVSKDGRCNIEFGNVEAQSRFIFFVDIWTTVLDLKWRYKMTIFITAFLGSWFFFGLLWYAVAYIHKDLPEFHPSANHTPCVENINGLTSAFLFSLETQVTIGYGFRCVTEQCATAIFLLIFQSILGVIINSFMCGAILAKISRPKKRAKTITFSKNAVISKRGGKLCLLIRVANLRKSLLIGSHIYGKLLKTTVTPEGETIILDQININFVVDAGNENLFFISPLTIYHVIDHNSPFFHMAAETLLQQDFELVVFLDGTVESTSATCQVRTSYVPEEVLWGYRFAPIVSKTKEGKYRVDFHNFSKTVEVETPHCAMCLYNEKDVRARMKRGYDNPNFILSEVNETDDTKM
ROMK retest: confirmation of human ROMK potassium channel modulators | shares compounds with ROMK primary | AID 1917 | normalized thallium flux (F/F0 slope) at 10 µM | ROMK thallium flux, fluorescence ratio; hits give low values | 3,000 compounds, 54% hits;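 active means Flux at 10 µM at least 3 SD below or above vehicle control mean in one or both replicates; inconclusive means no clear call, values can overlap the other calls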
Large screens that a line does not name were inactive (follow-up assays come after a bar, where shown).

Cc1cc(=O)oc2cc(OCC(=O)OCC(=O)N3CCC(C)CC3)ccc12	none
Cc1ccc(N2CCC(N3CCN(C4CCCCC4)C(CCO)C3)CC2)cc1 (configuration not stated)	none
CCOC(=O)C(C)Oc1cccc2c(=O)n(CC(=O)NCc3ccccc3)ccc12 (configuration not stated)	none
CC1CCC(C(C)C)C(OC(=O)Cn2c(-c3ccc(F)cc3)[n+](C)c3ccccc32)C1 (configuration not stated)	ROMK primary -5 | ROMK retest 0.047
COc1ccc(OCC(N)=O)cc1	none (no result: ROMK primary) | ROMK retest inactive
CC1=NN(c2ccc(C)cc2)C(=O)/C1=C\C=C\c1ccccc1	none
C/C(=N\NC(=O)C(=O)Nc1c(C)n(C)n(-c2ccccc2)c1=O)c1ccncc1	none
O=C(O)/C=C/C(=O)Nc1ccc(OC(F)(F)F)cc1Br	none (no result: ROMK primary)
CS(=O)(=O)Nc1ccccc1C(=O)Nc1cc(Cl)cc(Cl)c1	none (no result: Calb biofilm kill)
Cc1nc2cc(C(=O)OCC(=O)NC3CCS(=O)(=O)C3)ccc2n1-c1ccccc1 (configuration not stated)	none (no result: Calb biofilm kill)
O=C(O)c1cc(-c2ccc(/C=C3/SC(=S)N(Cc4ccccc4)C3=O)o2)ccc1Cl	ROMK primary -4.02 | ROMK retest 0.0427
CC(C)N1C(=O)CCC1C(=O)NC1CCCC1 (configuration not stated)	none (no result: Calb biofilm kill)
C/C=C/C(=O)Nc1cccc(C2=NOC3(C2)C[C@H](C(N)=O)N(C(=O)c2ccccc2C(=O)c2ccccc2)C3)c1 (some centres not stated)	none (no result: ROMK primary)
CC(C)(C)NC(=O)c1cccc(NC(=O)c2ccco2)c1	none
CC1CCN(c2nc(N3CCCCC3)nc(N3CCCCC3)n2)CC1	none (no result: ROMK primary)
O=Cc1cccc(OC(=O)c2ccc(Cl)cc2Cl)c1	ROMK primary 3.01 (no result: Calb biofilm kill) | ROMK retest inactive
CNc1ccccc1C(=O)OC	none (no result: ROMK primary) | ROMK retest inactive
CCOC(=O)Cn1cc(/C=C/[N+](=O)[O-])c2ccccc21	ROMK primary -3.5 | ROMK retest 0.036
Nc1ccc(S(=O)(=O)C(F)(F)F)cc1N	none
CCN1CCc2nc3ccccc3c(C(=O)Nc3ccc(NC(C)=O)cc3)c2C1	none (no result: ROMK primary)
O=C(C1CC(Cl)CN1S(=O)(=O)c1ccc(Cl)cc1)N1CCOCC1 (configuration not stated)	ROMK primary -2.03 | ROMK retest inactive
O=C1C2C3c4ccccc4C(c4ccccc43)C2C(=O)N1Cc1ccccn1 (configuration not stated)	none (no result: ROMK primary)
CC1(c2ccccc2Cl)NC(=O)N(CC(=O)NCc2ccco2)C1=O (configuration not stated)	none
O=C(N/N=C/c1ccc[nH]1)c1ccc([N+](=O)[O-])cc1	none (no result: ROMK primary)
Cc1noc(C)c1COC(=O)c1ccc(F)c(S(=O)(=O)N2CCCCC2)c1	none
Cc1ccc(N2CCN(c3ccc(NC(=O)CCC(=O)O)cc3)CC2)cc1	none
O=C(C1CCN(S(=O)(=O)c2cnc[nH]2)CC1)N(CCc1ccccc1)Cc1ccccc1	none
CCOC(=O)c1c(C)n(C)c2ccc(OCC(O)Cn3nc(C)cc3C)cc12 (configuration not stated)	none (no result: Calb biofilm kill, ROMK primary) | ROMK retest 0.067
COc1ccc(N(CC(=O)Nc2ccccc2C(=O)O)S(=O)(=O)c2ccc(C)c([N+](=O)[O-])c2)cc1	none
CC(C)n1c2ccccc2c2cc([N+](=O)[O-])ccc21	none
Cc1cc(C)cc(C(=O)N2CC(=O)Nc3ccccc32)c1	none (no result: Calb biofilm kill)
CC(C)C(C(=O)Nc1ccc2c(c1)OCCOCCOCCOCCO2)N1C(=O)c2ccccc2C1=O (configuration not stated)	none
O=C1CCC/C(=N\NC(=O)c2ccc(COc3ccccc3-c3ccccc3)cc2)C1	ROMK primary -5.48 | ROMK retest inactive
CN(Cc1cccs1)C(=O)c1ccc(S(=O)(=O)N2CCCCC2)cc1	none (no result: ROMK primary)
CC(C)c1csc(CN2CCC(CO)(Cc3cccc(F)c3)CC2)n1	none
CC(=O)n1cc(N(C(=O)CCl)c2ccc([N+](=O)[O-])cc2)c2ccccc21	none (no result: ROMK primary)
CCCCNC(=O)NNC(=O)COc1cccc(C)c1C	none
COc1ccc(C(=O)NC2(C(F)(F)F)NC(=O)N(CCCc3ccccc3)C2=O)cc1OC (configuration not stated)	none
COC(=O)Nc1nc2ccc(-c3n[nH]c(=O)c4ccccc34)cc2[nH]1	ROMK primary 2.8 | ROMK retest inconclusive
CC1=NN(c2ccccc2)C(=O)/C1=C/c1cccs1	ROMK primary -3.4 | ROMK retest 0.048
COc1cc(OCC(N)=O)cc(OC)c1OC	none
CCc1ccc2[nH]c(=O)c(CN(CCN(CC)CC)C(=S)NCc3ccco3)cc2c1	ROMK primary -3.26 | ROMK retest 0.0643

Source: PubChem BioAssay
